Measured values as given in ChEMBL document CHEMBL4011658 (J Med Chem, 2017).
Values after ≈ are worked out from the molar mass of the structure shown. Active and inactive are the calls of the source. No cut-off for these calls is given here. Residues, ends and D or L forms follow the SMILES beside them. *: point of attachment. Boc = CC(C)(C)OC(=O)*; NHBn = c1ccc(CN*)cc1

Tests used:
[1] = Selectivity index, ratio of cytotoxicity against pig LLC-PK1 cells to IC50 for Cryptococcus neoformans ATCC 90113; format: toxicity, cell-based; conditions: read-out: Selectivity Index
[2] = Selectivity index, ratio of cytotoxicity against human BT549 cells to IC50 for Cryptococcus neoformans ATCC 90113; format: toxicity, cell-based; conditions: read-out: Selectivity Index
[3] = Selectivity index, ratio of cytotoxicity against human SKOV3 cells to IC50 for Cryptococcus neoformans ATCC 90113; format: toxicity, cell-based; conditions: read-out: Selectivity Index
BT-549 = test: Cytotoxicity against human BT549 cells assessed as reduction in cell viability after 48 hrs by neutral red uptake assay; format: cell-based; conditions: bt-549, 48 h
Procedure, shortened: (§1)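 Cells seeded at 25 000 per well and grown 24 h to confluence, then exposed to peptides up to 10 μg/mL for 48 h; viability by modified neutral red uptake; doxorubicin positive control, DMSO negative control.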

SK-MEL = test: Cytotoxicity against human SK-MEL cells assessed as reduction in cell viability after 48 hrs by neutral red uptake assay; format: cell-based; procedure, shortened: as §1
Cryptococcus neoformans = test: Antifungal activity against Cryptococcus neoformans ATCC 90113 after 70 to 74 hrs by alamar blue dye based CLSI method; format: functional
SK-OV-3 = test: Cytotoxicity against human SKOV3 cells assessed as reduction in cell viability after 48 hrs by neutral red uptake assay; format: cell-based; conditions: sk-ov-3, 48 h; procedure, shortened: as §1
[4] = Selectivity index, ratio of cytotoxicity against African green monkey VERO cells to IC50 for Cryptococcus neoformans ATCC 90113; format: toxicity, cell-based; conditions: read-out: Selectivity Index
Candida = test: Antifungal activity against Candida; format: functional
Escherichia coli = test: Antibacterial activity against Escherichia coli ATCC 35218 after 16 to 20 hrs by alamar blue dye based CLSI method; format: functional
Aspergillus = test: Antifungal activity against Aspergillus; format: functional
[5] = Selectivity index, ratio of cytotoxicity against human SK-MEL cells to IC50 for Cryptococcus neoformans ATCC 90113; format: toxicity, cell-based; conditions: read-out: Selectivity Index
LLC-PK1 = test: Cytotoxicity against pig LLC-PK1 cells assessed as reduction in cell viability after 48 hrs by neutral red uptake assay; format: cell-based, Sus scrofa; conditions: llc-pk1, 48 h; procedure, shortened: as §1
Vero = test: Cytotoxicity against African green monkey Vero cells assessed as reduction in cell viability after 48 hrs by neutral red uptake assay; format: cell-based; conditions: chlorocebus sabaeus; procedure, shortened: as §1

Row | Structure (SMILES) | selectivity ratio [1] | selectivity ratio [2] | selectivity ratio [3] | Activity (BT-549) [µg/mL] | Activity (SK-MEL) [µg/mL] | MFC (Cryptococcus neoformans) [µg/mL] | MIC (Cryptococcus neoformans) [µg/mL] | Activity (SK-OV-3) [µg/mL] | selectivity ratio [4] | Activity (Candida) | Activity (Escherichia coli) | Activity (Aspergillus) | selectivity ratio [5] | Activity (LLC-PK1) [µg/mL] | Activity (Vero) [µg/mL] | IC50 (Cryptococcus neoformans) [µg/mL]
1 | N[C@@H](Cc1cnc[nH]1)C(=O)N[C@@H](Cc1c[nH]c2ccccc12)C(=O)N[C@@H](Cc1cnc[nH]1)C(=O)NCc1ccccc1 (H-His-Trp-His-NHBn) | > 1.2 | > 1.2 | > 1.2 | > 10 | > 10 | 10 (≈ 17.6 µM) | 10 (≈ 17.6 µM) | > 10 | > 1.2 | inactive | inactive | inactive | > 1.2 | > 10 | > 10 | 
2 | COC(=O)[C@H](Cc1c[nH]c(-c2ccccc2)n1)NC(=O)[C@H](Cc1c[nH]c2ccccc12)NC(=O)[C@@H](N)Cc1c[nH]c(-c2ccccc2)n1 | > 2.7 | > 2.7 | > 2.7 | > 10 | > 10 | 10 (≈ 15.5 µM) | 10 (≈ 15.5 µM) | > 10 | > 2.7 | inactive | inactive | inactive | > 2.7 | > 10 | > 10 | 3.71 (≈ 5.75 µM)
3 | CC(C)(C)OC(=O)N[C@@H](Cc1c[nH]c(-c2ccc(-c3ccccc3)cc2)n1)C(=O)N[C@@H](Cc1c[nH]c2ccccc12)C(=O)N[C@@H](Cc1c[nH]c(-c2ccc(-c3ccccc3)cc2)n1)C(=O)NCc1ccccc1 |  |  |  | > 10 | > 10 |  |  | > 10 |  | inactive | inactive | inactive |  | > 10 | > 10 | > 20
4 | COC(=O)[C@H](Cc1c[nH]c(-c2ccc(C(C)(C)C)cc2)n1)NC(=O)[C@H](Cc1c[nH]c2ccccc12)NC(=O)[C@H](Cc1c[nH]c(-c2ccc(C(C)(C)C)cc2)n1)NC(=O)OC(C)(C)C | > 7.9 | > 7.9 | > 7.9 | > 10 | > 10 | 5 (≈ 5.83 µM) | 5 (≈ 5.83 µM) | > 10 | > 7.9 | inactive | inactive | inactive | > 7.9 | > 10 | > 10 | 1.27 (≈ 1.48 µM)
5 | Cc1ccc(-c2nc(C[C@H](NC(=O)OC(C)(C)C)C(=O)N[C@@H](Cc3c[nH]c4ccccc34)C(=O)N[C@@H](Cc3c[nH]c(-c4ccc(C)cc4)n3)C(=O)NCc3ccccc3)c[nH]2)cc1 |  |  |  | > 10 | > 10 | > 20 | > 20 | > 10 |  | inactive | inactive | inactive |  | > 10 | > 10 | 12.6 (≈ 14.9 µM)
6 | COC(=O)[C@H](Cc1c[nH]cn1)NC(=O)[C@H](Cc1c[nH]c2ccccc12)NC(=O)[C@@H](N)Cc1c[nH]cn1 (H-His-Trp-His-OMe) | > 1 | > 1 | > 1 | > 10 | > 10 | 20 (≈ 40.6 µM) | 20 (≈ 40.6 µM) | > 10 | > 1 | inactive | inactive | inactive | > 1 | > 10 | > 10 | 9.81 (≈ 19.9 µM)
7 | COc1ccc(-c2nc(C[C@H](NC(=O)[C@H](Cc3c[nH]c4ccccc34)NC(=O)[C@@H](N)Cc3c[nH]c(-c4ccc(OC)cc4)n3)C(=O)NCc3ccccc3)c[nH]2)cc1 | > 1.4 | > 1.4 | > 1.4 | > 10 | > 10 | > 20 | > 20 | > 10 | > 1.4 | inactive | inactive | inactive | > 1.4 | > 10 | > 10 | 7.2 (≈ 9.23 µM)
8 | CC(C)(C)OC(=O)N[C@@H](Cc1c[nH]c(-c2ccc(C(C)(C)C)cc2)n1)C(=O)N[C@@H](Cc1c[nH]c2ccccc12)C(=O)N[C@@H](Cc1c[nH]c(-c2ccc(C(C)(C)C)cc2)n1)C(=O)NCc1ccccc1 |  |  |  | > 10 | > 10 |  |  | > 10 |  | inactive | inactive | inactive |  | > 10 | > 10 | > 20
9 | COC(=O)[C@H](Cc1c[nH]c(-c2ccccc2)n1)NC(=O)[C@H](Cc1c[nH]c2ccccc12)NC(=O)[C@H](Cc1c[nH]c(-c2ccccc2)n1)NC(=O)OC(C)(C)C | > 1.1 | > 1.1 | > 1.1 | > 10 | > 10 | > 20 | > 20 | > 10 | > 1.1 | inactive | inactive | inactive | > 1.1 | > 10 | > 10 | 9.14 (≈ 12.3 µM)
10 | Cc1ccc(-c2nc(C[C@H](NC(=O)[C@H](Cc3c[nH]c4ccccc34)NC(=O)[C@@H](N)Cc3c[nH]c(-c4ccc(C)cc4)n3)C(=O)NCc3ccccc3)c[nH]2)cc1 | > 1.8 | > 1.8 | > 1.8 | > 10 | > 10 | 10 (≈ 13.4 µM) | 10 (≈ 13.4 µM) | > 10 | > 1.8 | inactive | inactive | inactive | > 1.8 | > 10 | > 10 | 5.56 (≈ 7.43 µM)
11 | CC(C)(C)OC(=O)N[C@@H](Cc1cnc[nH]1)C(=O)N[C@@H](Cc1c[nH]c2ccccc12)C(=O)N[C@@H](Cc1cnc[nH]1)C(=O)NCc1ccccc1 (Boc-His-Trp-His-NHBn) | > 12.5 | > 12.5 | > 12.5 | > 10 | > 10 | 1.25 (≈ 1.87 µM) | 1.25 (≈ 1.87 µM) | > 10 | > 12.5 | inactive | inactive | inactive | > 12.5 | > 10 | > 10 | 
12 | N[C@@H](Cc1c[nH]c(-c2ccc(-c3ccccc3)cc2)n1)C(=O)N[C@@H](Cc1c[nH]c2ccccc12)C(=O)N[C@@H](Cc1c[nH]c(-c2ccc(-c3ccccc3)cc2)n1)C(=O)NCc1ccccc1 | > 7.1 | > 7.1 | > 7.1 | > 10 | > 10 | 2.5 (≈ 2.87 µM) | 2.5 (≈ 2.87 µM) | > 10 | > 7.1 | inactive | inactive | inactive | > 7.1 | > 10 | > 10 | 1.4 (≈ 1.61 µM)
13 | COC(=O)[C@H](Cc1c[nH]c(-c2ccc(-c3ccccc3)cc2)n1)NC(=O)[C@H](Cc1c[nH]c2ccccc12)NC(=O)[C@H](Cc1c[nH]c(-c2ccc(-c3ccccc3)cc2)n1)NC(=O)OC(C)(C)C |  |  |  | > 10 | > 10 |  |  | > 10 |  | inactive | inactive | inactive |  | > 10 | > 10 | > 20
